# Experimental data published in ChEMBL document CHEMBL1153722, “Design, synthesis, and characterization of peptide-based rab geranylgeranyl transferase inhibitors” (J Med Chem, 2009).
# Peptide text beside a SMILES is read from it. * marks the point of attachment. Hydrocinnamoyl = O=C(CCc1ccccc1)*; Undecanoyl = CCCCCCCCCCC(=O)*; Morpholide = C1CN(*)CCO1; Cbz = O=C(OCc1ccccc1)*; NHBn = c1ccc(CN*)cc1
# Species on record: Rattus norvegicus
# Experiment: Inhibition of rat recombinant Rab geranylgeranyltransferase at 100 uM in presence of canine Rab7 and rat REP1 NBD-FPP based continuous fluorimetric assay
# Summary of the method: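 Continuous fluorometric assay in 96/384-well format: 3 μM Rab7, 3 μM REP1, 9 μM NBD-FPP and 400 nM RabGGTase, with or without inhibitor. […] IC50 was calculated from three independent measurements.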
row,Structure (SMILES),inhibition
1,CCCCCCCCCCCC(=O)N[C@@H](Cc1ccc(O)cc1)C(=O)N[C@@H](Cc1c[nH]cn1)C(=O)N[C@@H](Cc1ccc(O)cc1)C(=O)Nc1ccccc1N,42%
2,CCCCCCCCCCCC(=O)N[C@@H](Cc1c[nH]cn1)C(=O)N[C@@H](Cc1c[nH]cn1)C(=O)N[C@@H](CO)C(=O)NCC(O)CO (stereo partly specified),63%
3,O=C(CCc1ccccc1)N[C@@H](CO)C(=O)N[C@@H](Cc1ccccc1)C(=O)N[C@@H](CO)C(=O)O (Hydrocinnamoyl-Ser-Phe-Ser-OH),95%
4,CC[C@H](C)[C@H](NC(=O)c1ccc(-c2ccccc2)cc1)C(=O)N[C@@H](C(=O)N[C@@H](CCC(N)=O)C(=O)Nc1cccc(Br)n1)C(C)C,106%
5,CCCCCCCCCCCOc1ccc(C(=O)N[C@@H](Cc2ccc(O)cc2)C(=O)N[C@@H](Cc2ccc(O)cc2)C(=O)N[C@@H](Cc2ccc(O)cc2)C(N)=O)cc1,103%
6,NCCCC[C@H](NC(=O)CCc1ccccc1)C(=O)N[C@@H](Cc1c[nH]cn1)C(=O)N[C@@H](CO)C(=O)NCc1cccc(F)c1,96%
7,O=C(CNC(=O)[C@@H]1CCCN1C(=O)c1coc(-c2ccccc2)n1)N[C@@H](Cc1c[nH]cn1)C(=O)Nc1ccc(F)cc1F,87%
8,COC(=O)[C@H](Cc1ccccc1)NC(=O)[C@H](Cc1ccccc1)NC(=O)[C@H](CC(C)C)NC(=O)/C=C/c1ccccc1,-2%
9,CC(C)CCNC(=O)[C@H](Cc1ccccc1)NC(=O)[C@H](CC(C)C)NC(=O)[C@@H]1CCCN1C(=O)/C=C/c1ccccc1,104%
10,CCCCCCCCCCC(=O)N[C@@H](Cc1ccc(O)cc1)C(=O)N[C@@H](Cc1c[nH]cn1)C(=O)N[C@@H](Cc1c[nH]cn1)C(=O)O (Undecanoyl-Tyr-His-His-OH),64%
11,NCCOC(=O)[C@H](Cc1ccc(O)cc1)NC(=O)CCNC(=O)[C@H](Cc1c[nH]cn1)NC(=O)OCc1ccccc1,100%
12,CC(C)(C)Oc1ccc(C[C@H](NC(=O)CNC(=O)[C@H](Cc2cn(C(c3ccccc3)(c3ccccc3)c3ccccc3)cn2)NC(=O)c2coc(-c3ccccc3)n2)C(=O)O)cc1,80%
13,C[C@H](NC(=O)CCc1ccccc1)C(=O)N[C@@H](Cc1ccccc1)C(=O)N[C@@H](CCC(N)=O)C(=O)OCCCCO,44%
14,O=C(CNC(=O)c1coc(-c2ccccc2)n1)NCC(=O)N[C@@H](Cc1cn(C(c2ccccc2)(c2ccccc2)c2ccccc2)cn1)C(=O)Nc1ccc(F)cc1F,6%
15,CC(C)(C)Oc1ccc(C[C@H](NC(=O)CNC(=O)[C@H](CCCCN)NC(=O)c2coc(-c3ccccc3)n2)C(=O)O)cc1,93%
16,CN(CCc1ccccn1)C(=O)[C@H](Cc1ccc(O)cc1)NC(=O)CCNC(=O)[C@H](Cc1c[nH]cn1)NC(=O)OCc1ccccc1,78%
17,CCCCCCCCCCCOc1ccc(C(=O)N[C@@H](Cc2c[nH]cn2)C(=O)N[C@@H](Cc2ccc(O)cc2)C(=O)N[C@@H](Cc2ccccc2)C(=O)OCCN)cc1,74%
18,C[C@H](NC(=O)[C@@H](NC(=O)c1ccc(-c2ccccc2)cc1)[C@@H](C)O)C(=O)N[C@@H](CCC(=O)O)C(=O)NN,89%
19,CC[C@H](C)[C@H](NC(=O)CCc1ccc(F)cc1)C(=O)N[C@@H](C)C(=O)N[C@@H](CCC(N)=O)C(=O)Nc1cccc(Br)n1,92%
20,C[C@@H](O)[C@H](NC(=O)/C=C/c1ccccc1)C(=O)N[C@@H](Cc1ccccc1)C(=O)N[C@@H](CCC(N)=O)C(=O)OCCCl,81%
21,O=C(N[C@@H](Cc1ccccc1)C(=O)N[C@@H](Cc1ccccc1)C(=O)N[C@@H](Cc1ccc(O)cc1)C(=O)O)OCc1ccccc1 (Cbz-Phe-Phe-Tyr-OH),9%

row,Structure (SMILES),inhibition
1,O=C(N[C@@H](CO)C(=O)N[C@@H](Cc1ccccc1)C(=O)N[C@@H](CO)C(=O)OCCCl)C(Br)C(Br)c1ccc(F)cc1 (stereo partly specified),98%
2,COC(=O)NNC(=O)[C@H](CCC(=O)O)NC(=O)[C@H](NC(=O)[C@@H]1CCCN1C(=O)c1ccc([N+](=O)[O-])c(NC(C)=O)c1)C(C)C,101%
3,O=C(CNC(=O)[C@H](Cc1ccccc1)NC(=O)c1coc(-c2ccccc2)n1)N[C@@H](CO)C(=O)O,106%
4,C[C@@H](O)[C@H](NC(=O)/C=C/c1ccccc1)C(=O)N[C@@H](Cc1ccccc1)C(=O)N[C@@H](CCC(N)=O)C(=O)Nc1cccc(Br)n1,83%
5,C[C@H](NC(=O)/C=C/c1ccc(F)cc1)C(=O)NCC(=O)N[C@@H](Cc1ccc(O)cc1)C(=O)O,76%
6,C[C@@H](NC(=O)CCc1ccccc1)C(=O)N[C@@H](Cc1ccccc1)C(=O)N[C@@H](CCC(N)=O)C(=O)O,111%
7,O=C(CNC(=O)[C@H](Cc1ccc(O)cc1)NC(=O)c1coc(-c2ccccc2)n1)N[C@@H](Cc1ccccc1)C(=O)O,65%
8,O=C(CNC(=O)[C@H](Cc1c[nH]cn1)NC(=O)c1coc(-c2ccccc2)n1)N[C@@H](Cc1ccc(O)cc1)C(=O)O,99%
9,O=C(CNC(=O)[C@H](Cc1ccc(O)cc1)NCCc1ccc(F)cc1)N[C@@H](Cc1ccc(O)cc1)C(=O)N1CCOCC1,92%
10,CCCCCCCCCCCCCC(=O)OC[C@H](NC(=O)[C@H](Cc1ccccc1)NC(=O)[C@H](CCCCNC(=O)c1csc(-c2cccnc2)n1)NC(=O)c1csc(-c2cccnc2)n1)C(=O)O,67%
11,C[C@@H](O)[C@H](NC(=O)C(Br)C(Br)c1ccccc1)C(=O)N[C@@H](Cc1ccccc1)C(=O)N[C@@H](CCC(N)=O)C(=O)Nc1nccs1 (stereo partly specified),93%
12,CCC(C)OC(=O)[C@H](CCC(N)=O)NC(=O)[C@H](Cc1ccccc1)NC(=O)[C@@H](C)NC(=O)CCc1ccccc1 (stereo partly specified),83%
13,O=C(/C=C/c1ccc(F)cc1)N[C@@H](CO)C(=O)NCC(=O)N[C@@H](CO)C(=O)NC1CCCCC1,81%
14,CC(=O)Nc1cc(C(=O)N2CCC[C@H]2C(=O)N[C@@H](C(=O)N[C@@H](CCC(=O)O)C(=O)Nc2ccc(F)c(Cl)c2)C(C)C)ccc1[N+](=O)[O-],109%
15,O=C(CCc1ccccc1)N[C@@H](CO)C(=O)NCC(=O)N[C@@H](CO)C(=O)N1CCOCC1 (Hydrocinnamoyl-Ser-Gly-Ser-Morpholide),83%
16,COC(=O)COC(=O)[C@H](Cc1ccccc1)N(C)C(=O)[C@H](Cc1ccc(OC)cc1)N(C)C(=O)[C@@H](Cc1ccc(O)cc1)NC(=O)CCc1ccccc1,88%
17,CCCCCCCCCCC(=O)N[C@@H](Cc1c[nH]cn1)C(=O)N[C@@H](Cc1c[nH]cn1)C(=O)N[C@@H](CO)C(N)=O (Undecanoyl-His-His-Ser-NH2),81%
18,CCCCCCCCCCCC(=O)N[C@@H](Cc1c[nH]cn1)C(=O)N[C@@H](Cc1c[nH]cn1)C(=O)N[C@@H](CO)C(=O)Nc1ccccc1N,88%
19,CCCCCCCCCCC(=O)N[C@@H](Cc1ccc(O)cc1)C(=O)N[C@@H](Cc1c[nH]cn1)C(=O)N[C@@H](Cc1c[nH]cn1)C(=O)Nc1ccccn1,64%
20,Cc1ccc(C(=O)OC[C@H](NC(=O)CNC(=O)[C@H](COC(=O)c2ccc(C)nc2)NC(=O)c2coc(-c3ccccc3)n2)C(=O)O)cn1,100%
21,O=C(CCNC(=O)[C@H](Cc1c[nH]cn1)NC(=O)OCc1ccccc1)N[C@@H](Cc1ccc(O)cc1)C(=O)NCC(O)CO (stereo partly specified),89%

row,Structure (SMILES),inhibition
1,CCCCCCCCCCC(=O)N[C@@H](Cc1c[nH]cn1)C(=O)N[C@@H](Cc1ccccc1)C(=O)N[C@@H](Cc1ccc(O)cc1)C(N)=O (Undecanoyl-His-Phe-Tyr-NH2),45%
2,CC(C)C[C@H](NC(=O)[C@H](COC(C)(C)C)NC(=O)[C@H](Cc1ccccc1)NC(=O)c1ccc(-c2ccccc2)cc1)C(N)=O,48%
3,NCCCC[C@H](NC(=O)CCc1ccccc1)C(=O)N[C@@H](Cc1c[nH]cn1)C(=O)N[C@@H](CO)C(=O)NC1CCCCC1,98%
4,CC(C)C[C@H](NC(=O)[C@@H]1CCCN1C(=O)/C=C/c1ccccc1)C(=O)N[C@@H](Cc1ccccc1)C(=O)NC1CCCCC1,82%
5,COC(=O)[C@H](Cc1ccc(O)cc1)NC(=O)CNC(=O)[C@H](Cc1c[nH]cn1)NC(=O)OCc1ccccc1 (Cbz-His-Gly-Tyr-OMe),70%
6,CC(C)C[C@H](NC(=O)c1coc(-c2ccccc2)n1)C(=O)NCC(=O)N[C@@H](Cc1c[nH]cn1)C(=O)Nc1ccc(F)cc1F,88%
7,O=C(N[C@@H](CO)C(=O)N[C@@H](Cc1ccccc1)C(=O)N[C@@H](CO)C(=O)O)C(Br)C(Br)c1ccc(F)cc1 (stereo partly specified),92%
8,O=C(/C=C/c1ccc(F)cc1)N[C@@H](CO)C(=O)N[C@@H](Cc1ccccc1)C(=O)N[C@@H](CO)C(=O)NCc1ccccc1,100%
9,CON(C)C(=O)[C@H](CCC(=O)O)NC(=O)[C@H](C)NC(=O)[C@@H](NC(=O)c1ccc(-c2ccccc2)cc1)[C@@H](C)O,102%
10,C[C@H](NC(=O)CCc1ccccc1)C(=O)N[C@@H](Cc1ccccc1)C(=O)N[C@@H](CCC(N)=O)C(=O)Nc1nccs1,96%
11,O=C(CNC(=O)C1CCCN1C(=O)/C=C/c1ccccc1)NC(Cc1ccccc1)C(=O)NCc1ccc(F)cc1F (stereo unspecified),54%
12,C[C@H](NC(=O)CCc1ccccc1)C(=O)N[C@@H](Cc1ccccc1)C(=O)N[C@@H](CCC(N)=O)C(=O)NNc1ccccc1,5%
13,CC(C)C[C@H](NC(=O)[C@H](CO)NC(=O)[C@H](Cc1ccccc1)NC(=O)c1ccc(-c2ccccc2)cc1)C(N)=O,110%
14,CC(C)(C)Oc1ccc(C[C@H](NC(=O)c2coc(-c3ccccc3)n2)C(=O)NCC(=O)N[C@@H](Cc2c[nH]c3ccccc23)C(=O)O)cc1,32%
15,CC[C@H](C)[C@H](NC(=O)c1ccc(-c2ccccc2)cc1)C(=O)N[C@@H](C(=O)N[C@@H](CCC(N)=O)C(=O)N1CCOCC1)C(C)C,92%
16,COC(=O)[C@H](CO)NC(=O)[C@H](Cc1ccccc1)NC(=O)[C@H](CO)NC(=O)/C=C/c1ccc(F)cc1,98%
17,NC(=O)CC[C@H](NC(=O)[C@H](Cc1ccccc1)NC(=O)CNC(=O)CCc1ccccc1)C(=O)NCc1ccccc1 (Hydrocinnamoyl-Gly-Phe-Gln-NHBn),85%
18,C[C@@H](O)[C@H](NC(=O)/C=C/c1ccccc1)C(=O)N[C@@H](Cc1ccccc1)C(=O)N[C@@H](CCC(N)=O)C(=O)Nc1ccc(F)c(Cl)c1,91%
19,CC#CCOC(=O)[C@H](Cc1ccccc1)NC(=O)CNC(=O)[C@@H]1CCCN1C(=O)/C=C/c1ccccc1,69%
